From ChEMBL document CHEMBL5329210, “Novel piperazine-1,2,3-triazole leads for the potential treatment of pancreatic cancer” (RSC Med Chem, 2023)

Legend:
[1] = system: BXPC-3; test: Inhibition of cell growth of human BXPC-3 cells measured after 72 hrs by CCK8 assay; assay type: functional
In short: (§1)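 CCK-8 viability in human pancreatic cancer lines. Compounds were added over 100–0.05 μM 24 h after seeding, alongside a 0.5% DMSO vehicle. After 72 h, CCK-8 was incubated for 1 h at 37 °C. A450 minus A650 was expressed as % of vehicle. IC50 was taken from the dose-response curve. Seeding was 3×10^3/well for MiaPaCa2 and 7×10^3/well for BxPC3 and CFPAC-1. n = 3.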

[2] = system: PANC-1; test: Inhibition of cell growth of human PANC-1 cells measured after 72 hrs by CCK8 assay; assay type: functional
[3] = system: HPAC; test: Inhibition of cell growth of human HPAC cells measured after 72 hrs by CCK8 assay; assay type: functional
[4] = system: Capan-2; test: Inhibition of cell growth of human Capan-2 cells measured after 72 hrs by CCK8 assay; assay type: functional
[5] = system: ASPC1; test: Inhibition of cell growth of human ASPC1 cells measured after 72 hrs by CCK8 assay; assay type: functional
[6] = system: PANC-1; test: Inhibition of cell growth of human PANC-1 cells measured after 72 hrs by MTT assay; assay type: functional
In short: (§2)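 MTT read-out. Cancer lines were grown in DMEM with 10% FBS, glutamine and antibiotics. MCF10A was grown in DMEM:F12 with 5% horse serum, EGF, hydrocortisone, cholera toxin and insulin. Cells were plated in duplicate at 2500–4000/well, and drug was added 24 h later. After 72 h, absorbance was read at 540 nm. Single-point lines used 25 μM. GI50 is 50% growth inhibition versus untreated control. n = 3.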

[7] = system: MCF7; test: Inhibition of cell growth of human MCF7 cells at 25 uM measured after 72 hrs by MTT assay relative to control; assay type: functional; in short: as §2
[8] = system: HPAC; test: Inhibition of cell growth of human HPAC cells at 25 uM measured after 72 hrs by MTT assay relative to control; assay type: functional; in short: as §2
[9] = system: ASPC1; test: Inhibition of cell growth of human ASPC1 cells measured after 72 hrs by MTT assay; assay type: functional; in short: as §2
[10] = system: PANC-1; test: Inhibition of cell growth of human PANC-1 cells at 25 uM measured after 72 hrs by MTT assay relative to control; assay type: functional; in short: as §2
[11] = system: HT-29; test: Inhibition of cell growth of human HT-29 cells measured after 72 hrs by MTT assay; assay type: functional; in short: as §2
[12] = Inhibition of cell growth of human MCF-10A cells measured after 72 hrs by MTT assay; assay type: toxicity, cell-based; in short: as §2
[13] = system: Capan-2; test: Inhibition of cell growth of human Capan-2 cells at 25 uM measured after 72 hrs by MTT assay relative to control; assay type: functional; in short: as §2
[14] = system: A2780; test: Inhibition of cell growth of human A2780 cells measured after 72 hrs by MTT assay; assay type: functional; in short: as §2
[15] = system: MCF7; test: Inhibition of cell growth of human MCF7 cells measured after 72 hrs by MTT assay; assay type: functional; in short: as §2
[16] = system: MIA PaCa-2; test: Inhibition of cell growth of human MIA PaCa-2 cells measured after 72 hrs by MTT assay; assay type: functional; in short: as §2
[17] = system: MIA PaCa-2; test: Inhibition of cell growth of human MIA PaCa-2 cells at 25 uM measured after 72 hrs by MTT assay relative to control; assay type: functional; in short: as §2
[18] = system: BE(2)-C; test: Inhibition of cell growth of human BE2C cells measured after 72 hrs by MTT assay; assay type: functional; in short: as §2
[19] = system: HT-29; test: Inhibition of cell growth of human HT-29 cells at 25 uM measured after 72 hrs by MTT assay relative to control; assay type: functional; in short: as §2
[20] = system: Capan-2; test: Inhibition of cell growth of human Capan-2 cells measured after 72 hrs by MTT assay; assay type: functional; in short: as §2
[21] = system: BE(2)-C; test: Inhibition of cell growth of human BE2C cells at 25 uM measured after 72 hrs by MTT assay relative to control; assay type: functional; in short: as §2
[22] = system: ASPC1; test: Inhibition of cell growth of human ASPC1 cells at 25 uM measured after 72 hrs by MTT assay relative to control; assay type: functional; in short: as §2
[23] = system: BXPC-3; test: Inhibition of cell growth of human BXPC-3 cells measured after 72 hrs by MTT assay; assay type: functional; in short: as §2
[24] = Inhibition of cell growth of human MCF-10A cells at 25 uM measured after 72 hrs by MTT assay relative to control; assay type: toxicity, cell-based; in short: as §2
[25] = system: HPAC; test: Inhibition of cell growth of human HPAC cells measured after 72 hrs by MTT assay; assay type: functional; in short: as §2
[26] = system: A2780; test: Inhibition of cell growth of human A2780 cells at 25 uM measured after 72 hrs by MTT assay relative to control; assay type: functional; in short: as §2
[27] = system: BXPC-3; test: Inhibition of cell growth of human BXPC-3 cells at 25 uM measured after 72 hrs by MTT assay relative to control; assay type: functional; in short: as §2
[28] = Inhibition of cell growth of human pancreatic cancer cells measured after 72 hrs by CCK8 assay; assay type: functional; in short: as §1
[29] = system: MIA PaCa-2; test: Inhibition of cell growth of human MIA PaCa-2 cells at 25 uM measured after 72 hrs by CCK8 assay relative to control; assay type: functional
In short: (§3)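 Single 25 μM exposure, read by CCK-8, n = 3, relative to control. Seeding was 3×10^3/well for MiaPaCa2, 7×10^3/well for BxPC3 (in RPMI-1640/10% FBS) and 1×10^4/well for HPDE (in KSFM with rEGF/BPE). After 24 h attachment, cells were exposed for 72 h. CCK-8 was then incubated for 1 h, and A450 minus A650 was compared with 0.5% DMSO.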

[30] = system: NCI-H460; test: Inhibition of cell growth of human NCI-H460 cells measured after 72 hrs by MTT assay; assay type: functional; in short: as §2
[31] = system: U-87 MG; test: Inhibition of cell growth of human U87 cells measured after 72 hrs by MTT assay; assay type: functional, U-87MG ATCC; in short: as §2
[32] = system: A-431; test: Inhibition of cell growth of human A-431 cells measured after 72 hrs by MTT assay; assay type: functional; in short: as §2
[33] = system: BXPC-3; test: Inhibition of cell growth of human BXPC-3 cells at 25 uM measured after 72 hrs by CCK8 assay relative to control; assay type: functional; in short: as §3
[34] = Inhibition of cell growth of human HPDE cells at 25 uM measured after 72 hrs by CCK8 assay relative to control; assay type: toxicity, cell-based; in short: as §3
[35] = system: DU-145; test: Inhibition of cell growth of human DU-145 cells measured after 72 hrs by MTT assay; assay type: functional; in short: as §2
[36] = Inhibition of cell growth of human SJG2 cells measured after 72 hrs by MTT assay; assay type: functional; conditions: SJ-G2; in short: as §2

Row | Compound | GI50 [6] [µM] | GI50 [9] [µM] | GI50 [11] [µM] | GI50 [14] [µM] | GI50 [15] [µM] | GI50 [16] [µM] | GI50 [23] [µM] | GI50 [30] [µM] | GI50 [31] [µM] | GI50 [32] [µM] | GI50 [35] [µM] | GI50 at 72 h [12] [µM] | GI50 [18] [µM] | GI50 [20] [µM] | GI50 [25] [µM] | inhibition at 25 µM [29] [%] | inhibition at 25 µM [33] [%] | inhibition at 72 h, 25 µM [34] [%] | GI50 [36] [µM] | further results
1 | Cc1ccc(-c2cn(CCCN3CCN(S(=O)(=O)c4ccc(C(F)(F)F)cc4)CC3)nn2)cc1 |  |  |  |  |  |  |  |  |  |  |  |  |  |  |  |  |  |  |  | GI50 [1]: 4 µM; GI50 [2]: 6.1 µM; GI50 [3]: 5 µM; GI50 [4]: 5 µM; GI50 [5]: 7.3 µM
2 | CC(C)(C)c1ccc(-c2cn(CCCNCCNS(=O)(=O)c3cc(C(F)(F)F)cc(C(F)(F)F)c3)nn2)cc1 |  |  |  |  |  |  |  |  |  |  |  |  |  |  |  |  |  |  |  | GI50 [28]: 1.1 µM
3 | COc1cccc(-c2cn(CCCN3CCN(S(=O)(=O)c4ccccc4)CC3)nn2)c1 |  |  | 28 | 40 | 35 | > 50 |  | > 50 | > 50 | > 50 | > 50 | > 50 | > 50 |  |  | < 10 | < 10 | 15.8 | 42 | 
4 | COc1cccc(-c2cn(CCCN3CCN(S(=O)(=O)c4ccc(C(F)(F)F)cc4)CC3)nn2)c1 |  |  | 23 | 21 | 28 | > 50 |  | > 50 | > 50 | > 50 | > 50 | 39 | > 50 |  |  | < 10 | < 10 | 29 | > 50 | 

Further lines, with some results ahead:

Row | GI50 [6] [µM] | GI50 [9] [µM] | GI50 [11] [µM] | GI50 [14] [µM] | GI50 [15] [µM] | GI50 [16] [µM] | GI50 [23] [µM] | GI50 [30] [µM] | GI50 [31] [µM] | GI50 [32] [µM] | GI50 [35] [µM] | Compound | GI50 at 72 h [12] [µM] | GI50 [18] [µM] | GI50 [20] [µM] | GI50 [25] [µM] | inhibition at 25 µM [29] [%] | inhibition at 25 µM [33] [%] | inhibition at 72 h, 25 µM [34] [%] | GI50 [36] [µM] | further results
5 | > 50 | > 50 | 10 | 14 | 9.2 | > 50 | > 50 |  |  |  |  | O=S(=O)(c1ccccc1C(F)(F)F)N1CCN(CCCn2cc(-c3ccc(Br)cc3)nn2)CC1 | 12 | 38 | 23 | > 50 |  |  |  |  | inhibition at 25 µM [7]: 87%; inhibition at 25 µM [8]: 42%; inhibition at 25 µM [10]: 53%; inhibition at 25 µM [13]: 65%; inhibition at 25 µM [17]: 70%; inhibition at 25 µM [19]: 92%; inhibition at 25 µM [21]: 58%; inhibition at 25 µM [22]: 51%; inhibition at 72 h, 25 µM [24]: 72%; inhibition at 25 µM [26]: 68%; inhibition at 25 µM [27]: < 10%
6 | 5.2 | 14 | 8.6 | 6.2 | 6.1 | 7.8 | 12 |  |  |  |  | COc1ccc(-c2cn(CCCN3CCN(S(=O)(=O)c4ccc(C(F)(F)F)cc4)CC3)nn2)cc1 | 4.9 | 6.4 | 8.4 | 16 |  |  |  |  | 
7 |  |  | 18 | 20 | 14 | > 50 |  | 35 | > 50 | 40 | 25 | COc1cccc(-c2cn(CCCN3CCN(S(=O)(=O)c4ccc(Br)cc4)CC3)nn2)c1 | 29 | 20 |  |  | < 10 | 10.7 | 32.6 | 23 | 
8 |  |  | 22 | 29 | 33 | > 50 |  | > 50 | > 50 | > 50 | > 50 | COc1cccc(-c2cn(CCCN3CCN(S(=O)(=O)c4ccc(C)cc4)CC3)nn2)c1 | > 50 | > 50 |  |  | < 10 | < 10 | 45 | > 50 | 
9 | 0.68 | 0.61 | 0.47 | 0.8 | 0.36 | 0.64 | 0.48 |  |  |  |  | COc1ccccc1-c1cn(CCCN2CCN(S(=O)(=O)c3ccc(C(F)(F)F)cc3)CC2)nn1 | 1 | 0.59 | 0.56 | 0.43 |  |  |  |  | 
